The values below come from ChEMBL document CHEMBL2412959, “Investigations on synthesis and structure elucidation of novel [1,2,4]triazolo[1,2-a]pyridazine-1-thiones and their inhibitory activity against inducible nitric oxide synthase” (Bioorg Med Chem, 2013).

Activity calls are given as the source filed them. The calls are words filed in the database; no cut-off is given here.

A short description of data set [1]: Chemical stability in DMSO assessed as compound precipitation after several weeks. Format: physicochemical.
Data set [2] in a line: Cytotoxicity against rat RINm5F cells at 39 to 78 uM by MTT assay. Format: cell-based. The procedure, abridged: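 RIN5F rat insulinoma cells, 1×10^5 per well, cytokine-induced and compound-treated as for the NO assay. After supernatant removal, medium was replaced with fresh medium containing MTT (2.5 mg/mL in PBS) for 4 h at 37 °C. Formazan was dissolved in DMSO. Viability is expressed as percent of cytokine-stimulated cells without compound.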

The target of data set [3] is Nitric oxide synthase, inducible (Rattus norvegicus, UniProt Q06518). Nature of the data set: (§1) Inhibition of iNOS-mediated NO production in IL-1beta/IFNgamma-stimulated rat […] cells by Griess reaction. The method, boiled down: (§2)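 Same cytokine-stimulated RIN5F Griess assay (IL-1β 1 ng/mL, IFN-γ 10 ng/mL; nitrite at 550 nm, nitrite calibration). Concentrations were chosen per compound to span 10–90% inhibition, plus one or two outside this range. IC50 was obtained by linear regression of log concentration versus percent inhibition.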
Sequence of Nitric oxide synthase, inducible (Q06518 whole entry): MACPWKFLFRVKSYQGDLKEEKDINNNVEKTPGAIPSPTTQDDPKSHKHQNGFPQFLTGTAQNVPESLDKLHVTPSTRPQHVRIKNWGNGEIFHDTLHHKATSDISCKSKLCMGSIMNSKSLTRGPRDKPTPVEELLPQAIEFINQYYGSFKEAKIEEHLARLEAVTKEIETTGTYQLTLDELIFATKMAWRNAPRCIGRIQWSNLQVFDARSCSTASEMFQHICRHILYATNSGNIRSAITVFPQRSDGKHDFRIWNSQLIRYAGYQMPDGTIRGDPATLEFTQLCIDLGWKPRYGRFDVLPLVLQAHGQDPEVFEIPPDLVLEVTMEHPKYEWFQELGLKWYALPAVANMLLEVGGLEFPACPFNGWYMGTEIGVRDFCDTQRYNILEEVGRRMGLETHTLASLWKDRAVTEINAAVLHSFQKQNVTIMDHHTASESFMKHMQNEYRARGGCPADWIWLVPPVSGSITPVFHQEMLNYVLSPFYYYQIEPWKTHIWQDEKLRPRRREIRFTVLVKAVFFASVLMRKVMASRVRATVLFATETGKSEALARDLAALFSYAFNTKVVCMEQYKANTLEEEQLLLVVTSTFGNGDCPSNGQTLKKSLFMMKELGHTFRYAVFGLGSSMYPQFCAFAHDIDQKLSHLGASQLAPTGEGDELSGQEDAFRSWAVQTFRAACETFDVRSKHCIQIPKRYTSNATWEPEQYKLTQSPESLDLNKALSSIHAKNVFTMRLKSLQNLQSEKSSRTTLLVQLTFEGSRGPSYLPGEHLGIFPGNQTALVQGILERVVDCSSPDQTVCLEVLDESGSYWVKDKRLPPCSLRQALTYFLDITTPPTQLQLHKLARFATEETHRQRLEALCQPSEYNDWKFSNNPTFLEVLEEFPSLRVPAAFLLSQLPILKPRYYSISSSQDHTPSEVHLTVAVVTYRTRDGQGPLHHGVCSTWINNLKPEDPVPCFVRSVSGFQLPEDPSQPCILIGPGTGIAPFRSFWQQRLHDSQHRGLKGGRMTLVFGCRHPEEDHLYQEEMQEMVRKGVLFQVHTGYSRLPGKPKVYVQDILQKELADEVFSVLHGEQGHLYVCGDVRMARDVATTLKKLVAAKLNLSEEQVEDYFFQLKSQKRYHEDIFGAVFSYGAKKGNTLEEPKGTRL
For orientation: Griess reagent forms a coloured azo dye with nitrite.

Data set [4] has as its target Nitric oxide synthase, inducible (Rattus norvegicus) (UniProt Q06518). In words: Inhibition of iNOS-mediated NO production in IL-1beta/IFNgamma-stimulated rat […] cells at 39 to 78 uM by Griess reaction. The procedure, abridged:
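Compounds were added from 62.5 mM DMSO stock at 78 and 39 μM (final 0.5% DMSO). Nitrite in supernatant was measured by Griess reagents, absorbance 550 nm, against a 0–100 μM nitrite standard. Aminoguanidine was the reference on each plate. n = 5–8.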

A short description of data set [5]: Chemical stability in DMSO assessed as compound precipitation after 7 days. Conditions: 168 h. The format is physicochemical.
For data set [6], the target named is Nitric oxide synthase, inducible (Rattus norvegicus) (UniProt Q06518). In words: Ratio of aminoguanidine IC50 to compound IC50 for iNOS-mediated NO production in IL-1beta/IFNgamma-stimulated rat […] cells by Griess reaction.
Sequence of Nitric oxide synthase, inducible (Rattus norvegicus) (Q06518 whole entry): as above
The target is the same in data set [7]. The data set is described as §1. The procedure, abridged: as §2

Regarding `Cc1ccccc1C1NC(=S)N2CCCCN12` (centres undefined), the Stability result in data set [1] is recorded as “Unstable”. Besides, the Activity result in data set [2] is listed as “Non-toxic”. This compound came in with an IC50 in data set [3] of 60.3 µM.
Consider `Cc1cccc(C2NC(=S)N3CCCCN23)c1` (centres undefined), for which the Stability entry in data set [1] is recorded as “Unstable”. Further, the inhibition entry in data set [4] is “Active”. Besides, the Activity entry in data set [2] was “Non-toxic”.
On to `S=C1NC(c2ccccc2Cl)N2CCCCN12` (centres undefined), for which the Stability entry in data set [1] is given as “Unstable”. Moreover, in data set [2], the Activity result is on record as “Non-toxic”. This compound registered an IC50 in data set [3] of 63 µM.
Turning to `O=[N+]([O-])c1ccccc1/C=C/C1NC(=S)N2CCCCN12` (centres undefined), the Stability entry in data set [5] is reported as “Unstable”. Besides, the Ratio IC50 in data set [6] was found to be 10. Further, the Activity result in data set [2] was “Non-toxic”. Besides, the IC50 in data set [3] was 9.81 µM.
For `CC1NC(=S)N2CCCCN12` (centres undefined), the Stability entry in data set [1] was “Unstable”. For the same compound, the Activity entry in data set [2] is given as “Non-toxic”. In data set [7], the inhibition result is “inactive”.
Take `Oc1cccc(C2NC(=S)N3CCCCN23)c1` (centres undefined): the Stability entry in data set [1] is reported as “Unstable”. For the same compound, the inhibition entry in data set [4] is “Active”. In addition, the Activity entry in data set [2] is given as “Non-toxic”.
`Oc1ccc(C2NC(=S)N3CCCCN23)cc1` (centres undefined): in data set [1], the Stability result is “Unstable”. For the same compound, the inhibition result in data set [4] was “Active”. Also, the Activity entry in data set [2] is on record as “Non-toxic”.
Consider `O=[N+]([O-])c1ccccc1C1NC(=S)N2CCCCN12` (centres undefined), for which the Stability entry in data set [1] is recorded as “Unstable”. Besides, the Activity result in data set [2] was “Non-toxic”. For the same compound, 24.2 µM corresponded to half-maximal inhibition in data set [3] (IC50).
On to `S=C1NC(Cc2ccccc2)N2CCCCN12` (centres undefined), for which the Stability result in data set [1] is “Unstable”. Besides, the Activity entry in data set [2] is on record as “Non-toxic”. Moreover, the inhibition result in data set [7] is “inactive”.
`O=[N+]([O-])c1ccc(C2NC(=S)N3CCCCN23)cc1` (centres undefined): the Stability result in data set [1] is recorded as “Unstable”. For the same compound, the Activity entry in data set [2] is reported as “Non-toxic”. In addition, in data set [3], the IC50 was determined as 13.2 µM.
As to `CN(C)c1ccc(C2NC(=S)N3CCCCN23)cc1` (centres undefined), the Stability entry in data set [1] is “Unstable”. Besides, the Ratio IC50 in data set [6] was 2. The Activity entry in data set [2] is listed as “Non-toxic”. Further, the midpoint of inhibition in data set [3], the IC50, lay at 101 µM.
On to `O=[N+]([O-])c1cccc(C2NC(=S)N3CCCCN23)c1` (centres undefined), for which the Stability entry in data set [1] is listed as “Unstable”. Further, in data set [2], the Activity result was “Non-toxic”. This compound displayed an IC50 in data set [3] of 16.2 µM.
As for `S=C1NC(c2ccccc2)N2CCCCN12` (centres undefined), in data set [1], the Stability entry was “Unstable”. For the same compound, the inhibition result in data set [4] is “Active”. Moreover, the Activity entry in data set [2] is reported as “Non-toxic”.
On to `S=C1NC(/C=C/c2ccccc2)N2CCCCN12` (centres undefined), for which, in data set [5], the Stability entry is “Unstable”. In data set [2], the Activity entry is “Non-toxic”. This compound showed an IC50 in data set [3] of 29.9 µM.
With `S=C1NC(c2ccc(Cl)cc2)N2CCCCN12` (centres undefined), the Stability entry in data set [1] is recorded as “Unstable”. For the same compound, the Activity entry in data set [2] is recorded as “Non-toxic”. The IC50 in data set [3] worked out at 57.6 µM.
For `Oc1ccccc1C1NC(=S)N2CCCCN12` (centres undefined), in that order: “Unstable”, “Non-toxic” and 70 µM.
In the same order, the values of `S=C1NC(c2cccc(Oc3ccccc3)c2)N2CCCCN12` (centres undefined) are “Unstable”, “Non-toxic” and 40.2 µM.
Take `S=C1NC(c2cccc(Cl)c2)N2CCCCN12` (centres undefined): the Stability result in data set [1] is listed as “Unstable”. Besides, the inhibition entry in data set [4] is “Active”. For the same compound, the Activity result in data set [2] was “Non-toxic”.
In the same order, the values of `COc1ccc(C2NC(=S)N3CCCCN23)cc1` (centres undefined) are “Unstable”, “Active” and “Non-toxic”.
As for `Cc1ccc(C2NC(=S)N3CCCCN23)cc1` (centres undefined), the Stability entry in data set [1] is “Unstable”. Besides, the Activity result in data set [2] was “Non-toxic”. In data set [3], the IC50 came to 53.2 µM.
Regarding `N=C(N)NN` [PIMAGEDINE], the Activity result in data set [2] is “Non-toxic”. This compound also displayed an IC50 in data set [3] of 132 µM.

As usually defined, the IC50 is the concentration that gives 50% inhibition. Low values mean higher potency, high ones lower potency.
